From ChEMBL document CHEMBL3994613, “Diaryltriazenes as antibacterial agents against methicillin resistant Staphylococcus aureus (MRSA) and Mycobacterium smegmatis” (Eur J Med Chem, 2017)
Values after ≈ are worked out from the molar mass of the structure shown.

Legend:
[1] = test system: Mycolicibacterium smegmatis; assay: Antimycobacterial activity against Mycobacterium smegmatis MC2 155 after 94 to 98 hrs by microdilution method; type: functional; settings: str. MC2 155
How it was run: (§1)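 Microdilution in TSB broth. Inoculum from colonies grown 96 h on TSA, final 1×10^5 CFU/mL, aerobic 94–98 h at 37 °C, growth read on a plate reader, at least duplicate.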

[2] = test system: Mycolicibacterium smegmatis; assay: Bactericidal activity against Mycobacterium smegmatis MC2 155 after 96 hrs by microdilution method; type: functional; settings: str. MC2 155, 96 h; how it was run: as §1
Staphylococcus aureus [3] = assay: Antibacterial activity against methicillin-resistant Staphylococcus aureus USA300 after 18 to 20 hrs by microdilution method; type: functional
How it was run: (§2)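 EUCAST broth microdilution in LB broth. Inoculum prepared by direct colony suspension from 20–24 h LB agar (E. coli DH10β) or 5% sheep blood BHI agar (MRSA USA300) growth. Final inoculum 2×10^4 CFU/mL, 18–20 h aerobic at 37 °C, growth read on a plate reader, at least duplicate.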

Staphylococcus aureus [4] = assay: Bactericidal activity against methicillin-resistant Staphylococcus aureus USA300 after 18 to 20 hrs by microdilution method; type: functional; how it was run: as §2
Escherichia coli [5] = assay: Antibacterial activity against Escherichia coli DH10beta harboring pHuLUC3 after 18 to 20 hrs by microdilution method; type: functional; how it was run: as §2
Escherichia coli [6] = assay: Bactericidal activity against Escherichia coli DH10beta harboring pHuLUC3 after 18 to 20 hrs by microdilution method; type: functional; how it was run: as §2
Saccharomyces cerevisiae = assay: Antibacterial activity against Saccharomyces cerevisiae after 18 to 20 hrs by microdilution method
How it was run: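 Microdilution in YEP broth against wild-type yeast grown on YEP agar. Final inoculum 1×10^5 CFU/mL. Read after 18–20 h aerobic incubation at 30 °C on plate reader, at least one duplicate.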

Staphylococcus aureus [7] = assay: Induction of membrane integrity impairment in Staphylococcus aureus USA300 assessed as cells with intact membrane at 8 ug/ml measured after 30 mins by Baclight assay relative to control; type: functional
How it was run: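 LIVE/DEAD BacLight fluorescence assay. Live cells in 0.85% NaCl at OD600 0.2 were exposed to compound in DMSO for 30 min at 37 °C. Dye was then added and incubated 15 min in the dark at room temperature. Fluorescence read at ex 485 nm, em 530/630 nm. Intact membrane % came from a live/dead (isopropanol-killed) standard curve, at least triplicate, mean±SD.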

Staphylococcus aureus [8] = assay: Antibacterial activity against methicillin-resistant Staphylococcus aureus 1653 after 18 to 20 hrs by broth microdilution method; type: functional
How it was run: (§3)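 EUCAST broth microdilution in LB broth. Inoculum from 20–24 h colonies on 5% sheep blood BHI agar, final 3×10^4 CFU/mL, 18–20 h aerobic at 37 °C, plate reader, at least duplicate.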

Staphylococcus aureus [9] = assay: Bactericidal activity against methicillin-resistant Staphylococcus aureus 1653 after 18 to 20 hrs by broth microdilution method; type: functional; how it was run: as §3
Streptococcus pneumoniae [10] = assay: Antibacterial activity against Streptococcus pneumoniae R6 after 18 to 20 hrs by broth microdilution method; type: functional
How it was run: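 Broth microdilution per EUCAST in BHI broth. Inoculum from colonies on BHI agar with 5% sheep blood, final 5×10^4 CFU/mL. Read after 18–20 h anaerobic incubation at 37 °C.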

Streptococcus pneumoniae [11] = assay: Bactericidal activity against Streptococcus pneumoniae R6 after 18 to 20 hrs by broth microdilution method; type: functional
Bacillus subtilis [12] = assay: Antibacterial activity against Bacillus subtilis ATCC 6051 after 18 to 20 hrs by broth microdilution method; type: functional
How it was run: (§4)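 Broth microdilution per EUCAST in LB broth. Inoculum from 20–24 h colonies by CLSI direct colony suspension (LB agar for E. coli), final 2×10^4 CFU/mL. Read after 18–20 h aerobic incubation at 37 °C on plate reader, at least one duplicate.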

Bacillus subtilis [13] = assay: Bactericidal activity against Bacillus subtilis ATCC 6051 after 18 to 20 hrs by broth microdilution method; type: functional
Enterococcus faecalis [14] = assay: Antibacterial activity against vancomycin resistant Enterococcus faecalis 501 after 18 to 20 hrs by broth microdilution method; type: functional
How it was run: (§5)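 EUCAST microdilution in BHI broth. Inoculum from 20–24 h colonies on 5% sheep blood BHI agar, final 3×10^4 CFU/mL, 18–20 h aerobic at 37 °C, plate reader, at least duplicate.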

Enterococcus faecalis [15] = assay: Bactericidal activity against vancomycin resistant Enterococcus faecalis 501 after 18 to 20 hrs by broth microdilution method; type: functional; how it was run: as §5
Pseudomonas aeruginosa [16] = assay: Antibacterial activity against Pseudomonas aeruginosa PA0001 after 18 to 20 hrs by broth microdilution method; type: functional
How it was run: (§6)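 EUCAST broth microdilution in LB broth. Inoculum from 20–24 h LB agar colonies (CLSI direct colony suspension), final 3×10^4 CFU/mL. Aerobic incubation 18–20 h at 37 °C, plate-reader read-out, at least one duplicate.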

Pseudomonas aeruginosa [17] = assay: Antibacterial activity against Pseudomonas aeruginosa ATCC 27853 after 18 to 20 hrs by broth microdilution method; type: functional; how it was run: as §6
Klebsiella pneumoniae [18] = assay: Antibacterial activity against Klebsiella pneumoniae ATCC 13882 after 18 to 20 hrs by broth microdilution method; type: functional
How it was run: (§7)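 Broth microdilution per EUCAST in TSB broth. Inoculum prepared by CLSI direct colony suspension from 20–24 h TSA colonies, final 3×10^4 CFU/mL. Aerobic incubation for 18–20 h at 37 °C, growth read on plate reader, at least one duplicate.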

Klebsiella pneumoniae [19] = assay: Antibacterial activity against Klebsiella pneumoniae ATCC 700603 after 18 to 20 hrs by broth microdilution method; type: functional; how it was run: as §7
Acinetobacter baumannii [20] = assay: Antibacterial activity against Acinetobacter baumannii ATCC 19606 after 18 to 20 hrs by broth microdilution method; type: functional; settings: ATCC 19606 = CIP 70.34 = JCM 6841; how it was run: as §7
Acinetobacter baumannii [21] = assay: Antibacterial activity against Acinetobacter baumannii ATCC BAA-1605 after 18 to 20 hrs by broth microdilution method; type: functional; how it was run: as §7
[22] = Solubility of the compound in water; type: physicochemical; settings: buffer
[23] = Stability of the compound in water; type: physicochemical; settings: buffer
[24] = Stability of the compound in organic solvent; type: physicochemical
[25] = Stability of the compound in solid state; type: physicochemical
Escherichia coli [26] = assay: Antibacterial activity against Escherichia coli D22 after 18 to 20 hrs by microdilution method; type: functional; how it was run: as §4
Escherichia coli [27] = assay: Bactericidal activity against Escherichia coli D22 after 18 to 20 hrs by microdilution method; type: functional
Escherichia coli [28] = assay: Antibacterial activity against N43 CGSC 5583 knock out Escherichia coli after 18 to 20 hrs by microdilution method; type: functional; how it was run: as §4
[29] = Stability in PBS buffer at pH 7.4 by TLC method; type: physicochemical
[30] = Stability in PBS buffer at pH 7.4 NMR method; type: physicochemical
[31] = Stability in pH 7.4 DMSOd6/PBS buffer assessed as glutathione reactivity incubated for 24 hrs by 1H NMR spectroscopic method; type: physicochemical; settings: pH 7.4, 24 h
How it was run: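 Equimolar reduced glutathione and compound were incubated at room temperature in DMSO-d6/phosphate buffer pH 7.4 (1:1, v/v). The mixture was monitored by NMR.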

Structure (SMILES): O=C(CCl)N(/N=N/c1ccc([N+](=O)[O-])cc1C(F)(F)F)c1ccc([N+](=O)[O-])cc1C(F)(F)F
- MIC [1]: 32 µg/mL (≈ 64 µM)
- MBC [2]: > 128 µg/mL
- MIC (Staphylococcus aureus [3]): 2 µg/mL (≈ 4 µM)
- MBC (Staphylococcus aureus [4]): 2 µg/mL (≈ 4 µM)
- MIC (Escherichia coli [5]): 128 µg/mL (≈ 256 µM)
- MBC (Escherichia coli [6]): > 128 µg/mL
- MIC (Saccharomyces cerevisiae): > 128 µg/mL
- Activity (Staphylococcus aureus [7]): 100%
- MIC (Staphylococcus aureus [8]): 0.03 µg/mL (≈ 0.06 µM)
- MBC (Staphylococcus aureus [9]): 0.5 µg/mL (≈ 1 µM)
- MIC (Streptococcus pneumoniae [10]): 0.0312 µg/mL (≈ 0.0625 µM)
- MBC (Streptococcus pneumoniae [11]): 0.125 µg/mL (≈ 0.25 µM)
- MIC (Bacillus subtilis [12]): 0.0312 µg/mL (≈ 0.0625 µM)
- MBC (Bacillus subtilis [13]): 4 µg/mL (≈ 8 µM)
- MIC (Enterococcus faecalis [14]): 1 µg/mL (≈ 2 µM)
- MBC (Enterococcus faecalis [15]): > 128 µg/mL
- MIC (Pseudomonas aeruginosa [16]): > 128 µg/mL
- MIC (Pseudomonas aeruginosa [17]): > 128 µg/mL
- MIC (Klebsiella pneumoniae [18]): > 128 µg/mL
- MIC (Klebsiella pneumoniae [19]): > 128 µg/mL
- MIC (Acinetobacter baumannii [20]): > 128 µg/mL
- MIC (Acinetobacter baumannii [21]): > 128 µg/mL
- solubility [22]: Soluble
- Stability [23]: Stable
- Stability [24]: Stable
- Stability [25]: Stable
- MIC (Escherichia coli [26]): 0.5 µg/mL (≈ 1 µM)
- MBC (Escherichia coli [27]): 16 µg/mL (≈ 32 µM)
- MIC (Escherichia coli [28]): > 128 µg/mL

Structure (SMILES): O=[N+]([O-])c1ccc(/N=N/Nc2ccc([N+](=O)[O-])cc2C(F)(F)F)c(C(F)(F)F)c1
- Stability [29]: Stable
- Stability [30]: Stable

Structure (SMILES): O=[N+]([O-])c1ccc(/N=N/[N-]c2ccc([N+](=O)[O-])cc2C(F)(F)F)c(C(F)(F)F)c1.[K+]
- solubility [22]: Soluble
- Stability [23]: Stable
- Stability [24]: Stable
- Stability [25]: Stable
- Stability [31]: Stable
- Stability [29]: Stable
- Stability [30]: Stable
